Experimental data as given in publication PMC5431288 (European journal of medicinal chemistry, 2016).
pIC50: −log10 of the molar value.

What was measured:
[1] = tested on: panel of 11 human tumor cell lines; assay: MTT antiproliferative assay, whole panel; assay type: cell-based; conditions: read-out: GI50 values across the panel
Procedure, shortened: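 Leukemia lines grown in RPMI-1640 and adherent carcinoma lines in DMEM, each with 10% FBS plus penicillin/streptomycin. Seeded at 8 × 10³ cells/well and settled 18 h at 37 °C, 5% CO₂. Medium was then replaced with fresh medium holding graded compound concentrations from 10 mM DMSO stocks, in triplicate, for 72 h. Viability by MTT; GI50 is the concentration inhibiting proliferation by 50%.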

tubulin = conditions: cited from earlier work
A549 cell line = conditions: cited from earlier work
bovine brain tubulin = bovine brain tubulin (Bos taurus, UniProt P81947+Q6B856); conditions: read-out: tubulin assembly IC50; cited from earlier work
HeLa cells [2] = assay: Mitochondrial membrane potential; assay type: cell-based, human; conditions: 24 or 48 h
Jurkat cells [3] = assay: ROS production; assay type: cell-based, human; conditions: 24 or 48 h
Procedure, shortened: (§1)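 HeLa or Jurkat cells were treated with test compound for 24 or 48 h, then loaded with H₂-DCFDA, which ROS oxidise to fluorescent DCF. Fluorescence was measured by flow cytometry. Mean ± SEM of three independent experiments.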

HeLa cells [4] = assay: Annexin-V/PI apoptosis assay, HeLa; assay type: cell-based, human; conditions: 24 or 48 h
Procedure, shortened: (§2)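 Human lines: HeLa grown in DMEM and Jurkat in RPMI-1640, each with 10% FBS, penicillin G and streptomycin. Cells exposed to test compound at several concentrations for 24 or 48 h, harvested and double-stained with annexin-V-FITC and PI. Surface phosphatidylserine read by flow cytometry, giving live, early apoptotic, late apoptotic and necrotic fractions. Mean ± SEM of three independent experiments.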

Jurkat cells [5] = assay: Annexin-V/PI apoptosis assay, Jurkat; assay type: cell-based, human; conditions: 24 or 48 h
Procedure, shortened: as §2

Jurkat cells [6] = assay: Mitochondrial membrane potential; assay type: cell-based, human; conditions: 24 or 48 h
HeLa cells [7] = assay: ROS production; assay type: cell-based, human; conditions: 24 or 48 h
Procedure, shortened: as §1

Jurkat cells [8] = assay: Flow cytometric cell cycle analysis, Jurkat; assay type: cell-based, human; conditions: 24 h, different concentrations
Procedure, shortened: (§3)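 5 × 10⁵ HeLa (DMEM) or Jurkat (RPMI-1640) cells, both with 10% FBS, were treated with a range of test compound concentrations for 24 h. Cells were then collected and fixed in ice-cold 70% ethanol, lysed in buffer with RNase A and 0.1% Triton X-100, and PI-stained. DNA content was read by flow cytometry and histograms analysed for phase percentages. Mean of two independent experiments.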

HeLa cells [9] = assay: Flow cytometric cell cycle analysis, HeLa; assay type: cell-based, human; conditions: 24 h, different concentrations
Procedure, shortened: as §3

[10] = Metabolic stability in human liver microsomes; assay type: in vitro ADME; conditions: 10 μM
Procedure, shortened: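 Pooled mixed-gender human liver microsomes (1.0 mg/mL) in 0.1 M KH₂PO₄, pH 7.4, with 10 μM final compound, with or without 1 mM NADPH; buffer-only controls. Microsomes added after 3-min equilibration at 37 °C. Stopped at 0, 15, 30 or 60 min with ice-cold acetonitrile, then centrifuged. Supernatants analysed by C18 HPLC with fluorescence detection (ex 344/em 493 nm). Percent remaining from peak area versus 0 min; mean ± SD, n = 3–4.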

Sequence of bovine brain tubulin (Q6B856 whole entry): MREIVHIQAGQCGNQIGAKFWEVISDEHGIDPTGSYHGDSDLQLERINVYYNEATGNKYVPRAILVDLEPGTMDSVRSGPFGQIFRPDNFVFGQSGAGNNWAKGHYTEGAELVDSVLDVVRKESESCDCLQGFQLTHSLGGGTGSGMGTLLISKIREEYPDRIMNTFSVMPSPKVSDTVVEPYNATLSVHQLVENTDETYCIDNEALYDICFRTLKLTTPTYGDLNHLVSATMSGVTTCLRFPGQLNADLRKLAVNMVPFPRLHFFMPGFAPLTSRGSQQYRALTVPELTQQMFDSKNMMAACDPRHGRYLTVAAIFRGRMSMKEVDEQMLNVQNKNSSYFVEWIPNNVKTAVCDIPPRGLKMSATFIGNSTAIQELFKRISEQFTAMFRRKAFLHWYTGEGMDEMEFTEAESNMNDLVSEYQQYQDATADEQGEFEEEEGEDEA
Sequence of bovine brain tubulin (P81947 whole entry): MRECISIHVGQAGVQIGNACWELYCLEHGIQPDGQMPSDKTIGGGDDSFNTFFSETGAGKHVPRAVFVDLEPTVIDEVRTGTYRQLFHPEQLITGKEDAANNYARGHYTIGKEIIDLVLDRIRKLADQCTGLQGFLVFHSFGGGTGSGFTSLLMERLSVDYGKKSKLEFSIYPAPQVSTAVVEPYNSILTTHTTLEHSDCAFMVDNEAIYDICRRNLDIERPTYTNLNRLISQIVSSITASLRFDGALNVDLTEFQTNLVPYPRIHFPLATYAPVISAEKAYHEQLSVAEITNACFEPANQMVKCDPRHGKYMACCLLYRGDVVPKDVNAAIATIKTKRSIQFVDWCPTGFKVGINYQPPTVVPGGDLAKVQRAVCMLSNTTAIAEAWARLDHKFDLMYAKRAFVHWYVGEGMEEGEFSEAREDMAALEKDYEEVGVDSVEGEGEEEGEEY

SMILES	GI50 [1]	cells with low mitochondrial transmembrane potential (JC-1) (HeLa cells [2])	ROS production (H2-DCFDA) (Jurkat cells [3])	induction of apoptosis (annexin-V/PI) (HeLa cells [4])	induction of apoptosis (annexin-V/PI) (Jurkat cells [5])	cells with low mitochondrial transmembrane potential (JC-1) (Jurkat cells [6])	ROS production (H2-DCFDA) (HeLa cells [7])	further results
CS(=O)(=O)N1CCc2cc3[nH]c(-c4ccccc4)cc(=O)c3cc21 [Compound 8b, 1N-methanesulfonyl-2,3-dihydro-6-phenyl-5H-pyrrolo [2,3-g]quinolin-8-one]	> 10000 nM							
O=c1cc(-c2ccccc2)[nH]c2ccc3c(ccn3CC3CC3)c12 [Compound 10]								inhibition of colchicine binding (tubulin): 83%; induction of autophagy (A549 cell line): induce autophagy; pIC50 (bovine brain tubulin): 6.05
O=C(c1ccccc1)N1CCc2c1ccc1[nH]c(-c3ccccc3)cc(=O)c21 [Compound 7a, 3-benzoyl-1,2-dihydro-7-phenyl-6H-pyrrolo[3,2-f]quinolin-9-one]	250 to 2650 nM							
CS(=O)(=O)n1ccc2c3c(=O)cc(-c4ccccc4)[nH]c3ccc21 [Compound 4b, 3-Methanesulfonyl-7-phenyl-6H-pyrrolo[3,2-f]quinolin-9-one]		marked increase in the percentage of cells with low Δϕmt	induced the production of large amounts of ROS	significant time- and concentration-dependent increase of apoptotic cells	significant time- and concentration-dependent increase of apoptotic cells	marked increase in the percentage of cells with low Δϕmt	induced the production of large amounts of ROS	
O=C(c1ccccc1)n1ccc2c3c(=O)cc(-c4ccccc4)[nH]c3ccc21 [Compound 4a, 3-Benzoyl-7-phenyl-6H-pyrrolo[3,2-f]quinolin-9-one]	0.1 to 10 nM	marked increase in the percentage of cells with low Δϕmt	induced the production of large amounts of ROS	significant time- and concentration-dependent increase of apoptotic cells	significant time- and concentration-dependent increase of apoptotic cells	marked increase in the percentage of cells with low Δϕmt	induced the production of large amounts of ROS	effect on cell cycle progression (Jurkat cells [8]): significant G2/M arrest in a concentration-dependent manner; effect on cell cycle progression (HeLa cells [9]): significant G2/M arrest in a concentration-dependent manner; influence of NADPH on compound disappearance ([10]; HLMs 1 mg/mL, with or without 1 mM NADPH): not influenced by the presence of NADPH; compound remaining ([10]; human liver microsomes 1 mg/mL, 60 min, 37 °C): more than 60%
